Where two headings read alike, the source gives them in different places. Marks after values point to notes of the source that are not given here.
Columns and labels:
[1] = Safety and tolerability, multiple-dose study; format: in vivo, human (Japanese hemodialysis patients with SHPT)
Procedure, shortened: (§1)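 Safety was assessed descriptively from AEs, vital signs, clinical laboratory tests and 12-lead ECGs (centrally analyzed, QTc by Fridericia). Anti-drug antibodies were measured by validated ELISA. Hypocalcemia was defined as cCa < 7.5 mg/dl. Dosing was a single i.v. injection after dialysis (5, 10 or 20 mg), or 2.5 or 5 mg i.v. three times weekly for 4 weeks. Each dose cohort started only after the earlier cohorts met the safety criteria.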

[2] = system: serum albumin-corrected calcium (cCa); experiment: Serum cCa change, single-dose study; format: in vivo, human (Japanese hemodialysis patients with SHPT); details: mean ± SD, n = 4
Procedure, shortened: (§2)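 Japanese hemodialysis patients with SHPT received a single 5, 10 or 20 mg i.v. injection, or placebo, via the venous blood line after dialysis. Active groups had n = 4; placebo was pooled across cohorts. Serum iPTH, albumin-corrected Ca and P were measured by a central laboratory. Data are percent change from baseline over time, with mean maximum change from baseline, reported descriptively as mean ± SD.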

[3] = Antibodies against etelcalcetide, ELISA; format: in vivo, human (Japanese hemodialysis patients with SHPT); details: validated ELISA
[4] = system: serum intact parathyroid hormone (iPTH); experiment: Serum iPTH change, single-dose study; format: in vivo, human (Japanese hemodialysis patients with SHPT); details: for serum iPTH, mean maximum change from the baseline: mean ± SD, n = 4
Procedure, shortened: as §2

[5] = Plasma etelcalcetide pharmacokinetics, multiple-dose study; format: in vivo, human (Japanese hemodialysis patients with SHPT); details: for AUC(0-t) / Cmax: human, plasma, iv; for AUC(0-t): AUClast
Procedure, shortened: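 Two cohorts of 11 hemodialysis patients with SHPT, randomized 8:3 to drug or placebo. Plasma drug was measured by LC/MS/MS, with samples taken before each dialysis. Per-subject noncompartmental Cmax and AUClast were compared for the day 1 and day 27 injections. Values are geometric mean (95% CI).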

[6] = Safety and tolerability, single-dose study; format: in vivo, human (Japanese hemodialysis patients with SHPT)
Procedure, shortened: as §1

[7] = cited from earlier work
serum P = experiment: Serum phosphorus change; format: in vivo, human (Japanese hemodialysis patients with SHPT); details: for serum P, percent change from the baseline at the end of the treatment or withdrawal: mean ± SD
[8] = Plasma etelcalcetide pharmacokinetics, single-dose study; format: in vivo, human (Japanese hemodialysis patients with SHPT); details: human, iv
Procedure, shortened: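 Japanese hemodialysis patients (≥20 y) with SHPT, iPTH ≥ 300 pg/ml and cCa ≥ 9.0 mg/dl, randomized 2:1 to drug or placebo in cohorts of 6. A single i.v. injection (5, 10 or 20 mg) was given via the venous blood line after dialysis. Plasma drug was measured by LC/MS/MS. Cmax and AUClast (to the last quantifiable point before the next hemodialysis) were derived per subject by noncompartmental analysis and reported as mean ± SD.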

[9] = system: serum intact parathyroid hormone (iPTH); experiment: Serum iPTH change, multiple-dose study; format: in vivo, human (Japanese hemodialysis patients with SHPT); details: mean ± SD; for serum iPTH, percent change 30 minutes after injection / serum iPTH, percent change from baseline on day 3: multiple-dose study; for serum iPTH, percent change 30 minutes after injection: first injection, n = 8
Procedure, shortened: (§3)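 Blood was drawn before each dialysis, plus serial samples after the day 1 and day 27 injections. Serum iPTH, BAP, TRACP-5b and FGF23 were measured centrally. Data are percent change from baseline, mean ± SD.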

[10] = system: BAP, TRACP-5b, FGF23 serum levels; experiment: Serum BAP, TRACP-5b and FGF23, multiple-dose study; format: in vivo, human (Japanese hemodialysis patients with SHPT)
Procedure, shortened: as §3

[11] = system: serum albumin-corrected calcium (cCa); experiment: Serum cCa change, multiple-dose study; format: in vivo, human (Japanese hemodialysis patients with SHPT); details: mean ± SD
Procedure, shortened: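 Randomized, double-blind, placebo-controlled, 16 centres. Patients: ≥20 y, hemodialysis 3×/week ≥90 days, iPTH ≥ 300 pg/ml, cCa ≥ 9.0 mg/dl, dialysate Ca ≥2.25 mEq/l. Blood taken before each dialysis; follow-up to day 55. Serum cCa measured centrally; percent change from baseline at day 55 or withdrawal.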

[12] = M1, 2.5 mg, n = 7, geometric mean (95% confidence interval)
[13] = M2, 5 mg, n = 8, geometric mean (95% confidence interval)
[14] = 2.5 mg, M1, 2.5 mg i.v. 3 times weekly for 4 weeks, day 1 (first administration), n = 8, mean ± SD
[15] = 5 mg, M2, 5 mg i.v. 3 times weekly for 4 weeks, day 1, n = 8, mean ± SD
[16] = 5 mg, M2, 5 mg i.v. 3 times weekly for 4 weeks, day 27, n = 8, mean ± SD
[17] = 2.5 mg i.v. 3 times weekly for 4 weeks
[18] = 5 mg i.v. 3 times weekly for 4 weeks

## CC(=O)N[C@H](CSSC[C@H](N)C(=O)O)C(=O)N[C@H](C)C(=O)N[C@H](CCCNC(=N)N)C(=O)N[C@H](CCCNC(=N)N)C(=O)N[C@H](CCCNC(=N)N)C(=O)N[C@H](C)C(=O)N[C@H](CCCNC(=N)N)C(N)=O [etelcalcetide, Etelcalcetide]
[1]; 2.5 mg i.v. 3 times weekly for 4 weeks, 7 patients of 8
  patients with AEs: 87.5%
[1]; 2.5 mg i.v. 3 times weekly, relationship to treatment not ruled out
  serious AE: cardiopulmonary arrest
[1]; 5 mg i.v. 3 times weekly
  serious AE: no serious AE was reported
[1]; 5 mg i.v. 3 times weekly for 4 weeks, 3 patients of 8
  patients with AEs: 37.5%
[1]; multiple-dose study
  deaths: No deaths occurred
[1]; multiple-dose study, 2.5 or 5 mg i.v. 3 times weekly for 4 weeks
  hypocalcemia with serum cCa < 7.5 mg/dl: No patients experienced hypocalcemia
[2]; single i.v. 5 mg
  serum cCa, mean maximum change from the baseline: −7.26% ± 3.48%
[2]; single i.v. 10 mg
  serum cCa, mean maximum change from the baseline: −6.79% ± 5.86%
[2]; single i.v. 20 mg
  serum cCa, mean maximum change from the baseline: −14.26% ± 6.01%
[3]; multiple-dose study
  antietelcalcetide antibodies: No antietelcalcetide antibodies were detected
[3]; single-dose study
  antietelcalcetide antibodies: No antietelcalcetide antibodies were detected
[4]; single i.v. 5 mg
  serum iPTH, mean maximum change from the baseline: −50.43% ± 12.63%
[4]; single i.v. 10 mg
  serum iPTH, mean maximum change from the baseline: −69.26% ± 11.35%
[4]; single i.v. 20 mg, at 56 hours
  serum iPTH, percent change from the baseline: approximately −30%
[5]; [12]
  AUClast ratio day 27/day 1: 3.05 (2.91–3.19) ^c
  Cmax ratio day 27/day 1: 1.18 (0.86–1.62) ^c
[5]; [13]
  AUClast ratio day 27/day 1: 3.20 (2.87–3.57) ^c
  Cmax ratio day 27/day 1: 1.09 (0.90–1.32) ^c
[5]; [14]
  AUC(0-t): 600 ± 133 ng·h/mL
  Cmax: 151 ± 56 ng/mL
[5]; 2.5 mg, M1, 2.5 mg i.v. 3 times weekly for 4 weeks, day 27 (last administration), n = 7, mean ± SD
  AUC(0-t): 1830 ± 380 ng·h/mL
[5]; [15]
  AUC(0-t): 1200 ± 560 ng·h/mL
  Cmax: 315 ± 89 ng/mL
[5]; [16]
  AUC(0-t): 3860 ± 1840 ng·h/mL
  Cmax: 356 ± 143 ng/mL
[5]; multiple-dose study
  Cmax at week 4 relative to the initial dose: ≤ 1.18 times
[5]; multiple-dose study, discussion
  mean AUClast following day 27 injection relative to day 1 injection: approximately 3 times
[6]; single i.v. 10 mg, 1 patient of 4 (APTT), considered unrelated to treatment
  patients with AEs: 25.0%
[6]; single i.v. 5, 10 or 20 mg
  hypocalcemia with cCa < 7.5 mg/dl: No patients developed hypocalcemia
[6]; single-dose study, 5, 10 or 20 mg i.v.
  deaths or serious adverse events: No deaths or serious adverse events (AEs) were reported
[7]; 3-times-weekly 5- and 10-mg doses for 4 weeks, non-Japanese patients
  tolerability: tolerable
[7]; single i.v. injection at 5 to 60 mg, non-Japanese SHPT patients
  tolerability: tolerable
[7]; single injection of 5 mg, healthy Japanese subjects, ref unpublished data
  tolerability: tolerable
Serum P; [17]
  serum P, percent change from the baseline at the end of the treatment or withdrawal: −14.68% ± 13.38%
Serum P; [18]
  serum P, percent change from the baseline at the end of the treatment or withdrawal: −13.79% ± 18.18%
Serum P; single-dose study, from 4 hours to day 4
  serum P versus placebo: remained lower
[8]; 5 mg
  AUC(0-t): 1110 ± 360 ng·h/mL
  Cmax: 236 ± 89 ng/mL
[8]; 10 mg
  AUC(0-t): 2550 ± 110 ng·h/mL
  Cmax: 589 ± 88 ng/mL
[8]; 20 mg
  AUC(0-t): 5460 ± 680 ng·h/mL
  Cmax: 999 ± 135 ng/mL
[9]; [17]
  serum iPTH, percent change from the baseline at the end of the study or at study withdrawal: −26.25% ± 26.94%
[9]; [18]
  serum iPTH, percent change from the baseline at the end of the study or at study withdrawal: −45.65% ± 20.06%
[9]; 2.5 mg i.v.
  serum iPTH, percent change 30 minutes after injection: −41.65% ± 19.36%
  serum iPTH, percent change from baseline on day 3: −24.25% ± 13.36%
[9]; 5 mg i.v.
  serum iPTH, percent change 30 minutes after injection: −58.60% ± 6.47%
  serum iPTH, percent change from baseline on day 3: −32.64% ± 18.20%
[10]; day 29
  serum FGF23: tended to decrease
[10]; day 29, etelcalcetide groups
  serum BAP before hemodialysis: remained unchanged
  serum TRACP-5b: a trend toward decreases
[10]; day 55
  serum FGF23: a trend toward a return to baseline levels
[10]; day 55, etelcalcetide groups
  serum BAP before hemodialysis: trends toward decreases
  serum TRACP-5b: a return to baseline
[11]; [17]
  serum cCa, mean percent change from the baseline at the end of the study or at withdrawal: −7.05% ± 4.60%
[11]; [18]
  serum cCa, mean percent change from the baseline at the end of the study or at withdrawal: −12.75% ± 4.88%
